Results on 15 compounds are retold here after ChEMBL document CHEMBL1133676, “Synthesis and hypolipidemic and antiplatelet activities of alpha-asarone isomers in humans (in vitro), mice (in vivo), and rats (in vivo)” (2000).

Molecules are shown by their SMILES.

Broadly, the Inhibition is the change of the read-out against control, counted positive when it falls. Read a high Inhibition as a response far below the control.

Holding throughout (type): functional
In experiment [1] the test system is Mus musculus. Nature of the experiment: Effect on acute pulmonary thromboembolism in mice at 100 mg/kg expressed as no. of killed or paralyzed to no. of tested observed after 10 min. Put shortly: (§1)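 Male Swiss mice (29.4 ± 2.6 g) were given a single ip dose 1 h before a rapid tail-vein injection of collagen (25 μg/mouse) plus epinephrine (27 μg/mouse) in 0.154 M NaCl. Vehicles were miglyol 812 for asarones, or DMSO with Sörensen phosphate buffer pH 7.0 for ketorolac, at 0.1 mL/10 g. Death or paralysis was scored within 10 min; controls received vehicle only; χ² test.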

Experiment [2] relates to Mus musculus. Nature of the experiment: Effect on acute pulmonary thromboembolism in mice at 100 mg/kg. In short, it runs like this:
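Male Swiss mice (29.4 ± 2.6 g) received a single ip dose 1 h before a rapid tail-vein injection of collagen (25 μg/mouse) plus epinephrine (27 μg/mouse) in 0.154 M NaCl. Asarones were given in miglyol 812, and ketorolac in DMSO/Sörensen phosphate buffer pH 7.0, at 0.1 mL/10 g. Death or paralysis was scored within 10 min and reported as % protected versus vehicle controls; χ² test.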

For experiment [3], the species on record is Homo sapiens. Nature of the experiment: In vitro inhibition of human platelet aggregation induced by 10 uM ADP after incubation at 200 uM. In short, it runs like this:
(§2)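 Born turbidimetric assay in citrated platelet-rich plasma from healthy male volunteers, with platelet-poor plasma set as 100% transmission. Agents in 95% ethanol were preincubated with PRP for 2 min at 37 °C, stirred at 1000 rpm.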

The species named for experiment [4] is Homo sapiens. Nature of the experiment: In vitro inhibition of human platelet aggregation induced by 10 uM ADP after incubation at 250 uM. Put shortly: as §2
For experiment [5], the species on record is Homo sapiens. Nature of the experiment: In vitro inhibition of human platelet aggregation induced by 10 uM ADP after incubation at 150 uM. In short, it runs like this:
as §2

The species entered for experiment [6] is Homo sapiens. Nature of the experiment: In vitro inhibition of human platelet aggregation induced by 10 uM ADP after incubation at 100 uM. Put shortly: as §2
The species entered for experiment [7] is Homo sapiens. Nature of the experiment: In vitro inhibition of human platelet aggregation induced by 10 uM ADP after incubation at 300 uM. In short, it runs like this: as §2
In experiment [8] the test system is Rattus norvegicus. Nature of the experiment: Triglyceride level in Wistar male rats administered at a dose of 80 mg/kg. Put shortly: (§3)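 Agents in oil (5 mL/kg) were given once daily by gastric intubation. Doses were 80 mg/kg for test agents and 150 mg/kg for the positive control; chow-fed and vehicle-oil groups served as controls. After a 16 h fast and ether anesthesia, ocular-puncture blood was drawn. Serum lipids were measured by kit spectrophotometry; Student's t-test, n = 9–10.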

The test system of experiment [9] is Rattus norvegicus. Nature of the experiment: Total cholesterol level in Wistar male rats administered at a dose of 80 mg/kg. In short, it runs like this: as §3
Experiment [10] concerns Rattus norvegicus. The experiment is described as follows: HDL (high density lipoproteins) cholesterol level in Wistar male rats at a dose of 80 mg/kg. Put shortly: as §3
In experiment [11] the test system is Rattus norvegicus. The experiment is described as follows: LDL (low density lipoproteins) cholesterol level in Wistar male rats at a dose of 80 mg/kg. Put shortly: (§4)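 Compounds in oil (5 mL/kg) were given by gastric intubation once daily, at 80 mg/kg or 150 mg/kg for clofibrate. Rats were then fasted 16 h […], and serum lipids were measured spectrophotometrically with kits; Student's t-test.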

For experiment [12], the system named is Mus musculus. Nature of the experiment: Effect on acute pulmonary thromboembolism in mice at 25 mg/kg.
Experiment [13] has as its system Mus musculus. The experiment is described as follows: Effect on acute pulmonary thromboembolism in mice at 25 mg/kg expressed as no. of killed or paralyzed to no. of tested observed after 10 min.
Experiment [14] relates to Rattus norvegicus. Nature of the experiment: HDL (high density lipoproteins) cholesterol level in Wistar male rats at 150 mg/kg. Put shortly: as §3
In experiment [15] the test system is Rattus norvegicus. The experiment is described as follows: LDL (low density lipoproteins) cholesterol level in Wistar male rats at 150 mg/kg. In short, it runs like this: as §4
For experiment [16], the system named is Rattus norvegicus. The experiment is described as follows: Triglyceride level in Wistar male rats at a dose of 150 mg/kg. Put shortly:
as §3

The subject of experiment [17] is Rattus norvegicus. Nature of the experiment: Total cholesterol level in Wistar male rats at a dose of 150 mg/kg. In short, it runs like this: as §3
For experiment [18], the system named is Mus musculus. The experiment is described as follows: Effect on acute pulmonary thromboembolism in mice at 50 mg/kg expressed as no. of killed or paralyzed to no. of tested observed after 10 min. Put shortly: as §1
Experiment [19] has as its system Mus musculus. Nature of the experiment: Effect on acute pulmonary thromboembolism in mice at 50 mg/kg. In short, it runs like this:
as §1

Experiment [20] is filed under the species Rattus norvegicus. The experiment is described as follows: Cholesterol level in Wistar male rats. Put shortly: as §3
Experiment [21] is filed under the species Rattus norvegicus. Nature of the experiment: HDL (high density lipoproteins) cholesterol level in Wistar male rats. Put shortly:
as §3

For experiment [22], the species on record is Rattus norvegicus. The experiment is described as follows: Triglyceride level in Wistar male rats. Put shortly: as §3
The species entered for experiment [23] is Rattus norvegicus. Nature of the experiment: LDL (low density lipoproteins) cholesterol level in Wistar male rats. Put shortly:
as §4

Experiment [24] deals with Rattus norvegicus. The experiment is described as follows: Total cholesterol level in Wistar male rats at a dose of 80 mg/kg. Put shortly:
as §4

Experiment [25] relates to Rattus norvegicus. Nature of the experiment: Triglyceride level in Wistar male rats at a dose of 80 mg/kg. Put shortly:
as §4

Regarding `C/C=C/c1c(OC)cc(OC)cc1OC`, the “No. of killed or paralyzed” value in the experiment on Mus musculus [1] is recorded as 30. Also, the Protected with Mus musculus [2] is on record as 25%. Also, the Inhibition in the experiment listed under Homo sapiens [3] turned out to be 31%; in the experiment filed under Homo sapiens [4], 7.5%; in the experiment listed under Homo sapiens [5], 19%; in the experiment listed under Homo sapiens [6], 15.9%; in the experiment listed under Homo sapiens [7] it was 17.5%.
As to `C/C=C/c1c(OC)ccc(OC)c1OC.CC(C)CCC[C@@H](C)[C@H]1CC[C@H]2[C@@H]3CC=C4C[C@@H](O)CC[C@]4(C)[C@H]3CC[C@]12C`, the Triglyceride level in the experiment on Rattus norvegicus [8] amounted to 162 mg/dL. In the experiment on Rattus norvegicus [9], the Total cholesterol came out at 115 mg/dL. In the experiment on Rattus norvegicus [10], this compound showed an HDL cholesterol of 30.2 mg/dL. In addition, in the experiment with Rattus norvegicus [11], the LDL cholesterol amounted to 48.2 mg/dL.
For the compound `C/C=C/c1cc(OC)c(OC)c(OC)c1`, the “No. of killed or paralyzed” value with Mus musculus [1] is listed as 17. In the experiment with Mus musculus [2], this compound yielded a Protected of 19%.
For `C/C=C/c1ccc(OC)c(OC)c1OC`, the “No. of killed or paralyzed” value with Mus musculus [1] came out at 14. In the experiment with Mus musculus [2], the Protected was found to be 0%.
For the compound `CC(=O)Oc1ccccc1C(=O)O` [ASPIRIN], in the experiment with Mus musculus [12], the Protected was 45%. Also, the “No. of killed or paralyzed” value in the experiment with Mus musculus [13] is given as 28. In addition, the Inhibition in the experiment listed under Homo sapiens [3] is 48.5%; in the experiment filed under Homo sapiens [4], 56.4%; in the experiment filed under Homo sapiens [5] it was 37.1%; in the experiment filed under Homo sapiens [6], 31.2%.
The compound `CC(C)CCC[C@@H](C)[C@H]1CC[C@H]2[C@@H]3CC=C4C[C@@H](O)CC[C@]4(C)[C@H]3CC[C@]12C.CCOC(=O)C(C)(C)Oc1ccc(Cl)cc1` [CLOFIBRATE + CHOLESTEROL] returned an HDL cholesterol in the experiment on Rattus norvegicus [14] of 22.1 mg/dL. The compound also registered an LDL cholesterol in the experiment on Rattus norvegicus [15] of 46.1 mg/dL. In the experiment with Rattus norvegicus [16], this compound had a Triglyceride level of 91.6 mg/dL. Also, the Total cholesterol in the experiment with Rattus norvegicus [17] was determined as 85.8 mg/dL.
Regarding `C/C=C/c1cc(OC)c(OC)cc1OC` [TRANS-ASARONE], the “No. of killed or paralyzed” value was 10 in the experiment on Mus musculus [1] and 13 in the experiment on Mus musculus [18]. Besides, the values for the Protected in the experiment on Mus musculus [2] and in the experiment on Mus musculus [19] were 44% and 0%, respectively. Further, the Inhibition came out at 40.3% in the experiment listed under Homo sapiens [3]; 30.3% in the experiment filed under Homo sapiens [4]; 14.7% in the experiment listed under Homo sapiens [5]; 4% in the experiment filed under Homo sapiens [6]; 47% in the experiment filed under Homo sapiens [7].
Regarding `C/C=C/c1cc(OC)cc(OC)c1OC`, the “No. of killed or paralyzed” value with Mus musculus [1] is listed as 12. In the experiment with Mus musculus [2], this compound returned a Protected of 52%. For the same compound, the Inhibition in the experiment listed under Homo sapiens [3] is given as 35.4%; in the experiment listed under Homo sapiens [4], 38.3%; in the experiment filed under Homo sapiens [5], 25.4%; in the experiment filed under Homo sapiens [6], 13%; in the experiment filed under Homo sapiens [7] it was 38.3%.
The compound `CC(C)CCC[C@@H](C)[C@H]1CC[C@H]2[C@@H]3CC=C4C[C@@H](O)CC[C@]4(C)[C@H]3CC[C@]12C` [CHOLESTEROL] displayed a Total cholesterol in the experiment listed under Rattus norvegicus [20] of 111 mg/dL. In addition, in the experiment filed under Rattus norvegicus [21], the HDL cholesterol was 29 mg/dL. In the experiment listed under Rattus norvegicus [22], this compound had a Triglyceride level of 125 mg/dL. Moreover, the LDL cholesterol in the experiment listed under Rattus norvegicus [23] turned out to be 43.2 mg/dL.
As to `O=C(c1ccccc1)c1ccc2n1CCC2C(=O)O` (configuration not stated) [KETOROLAC], the “No. of killed or paralyzed” value with Mus musculus [1] stood at 16. In the experiment with Mus musculus [2], this compound gave a Protected of 33%.
The compound `C/C=C/c1ccc(OC)c(OC)c1OC.CC(C)CCC[C@@H](C)[C@H]1CC[C@H]2[C@@H]3CC=C4C[C@@H](O)CC[C@]4(C)[C@H]3CC[C@]12C` returned a Triglyceride level in the experiment with Rattus norvegicus [8] of 125 mg/dL. In the experiment on Rattus norvegicus [9], this compound had a Total cholesterol of 96.6 mg/dL. Also, the HDL cholesterol with Rattus norvegicus [10] was determined as 42.8 mg/dL. Also, the LDL cholesterol with Rattus norvegicus [11] amounted to 30.1 mg/dL.
Consider `C/C=C/c1c(OC)cc(OC)cc1OC.CC(C)CCC[C@@H](C)[C@H]1CC[C@H]2[C@@H]3CC=C4C[C@@H](O)CC[C@]4(C)[C@H]3CC[C@]12C`, for which the Triglyceride level in the experiment with Rattus norvegicus [8] is 116 mg/dL. In the experiment with Rattus norvegicus [9], this compound came in with a Total cholesterol of 98.1 mg/dL. Moreover, the HDL cholesterol with Rattus norvegicus [10] turned out to be 37.9 mg/dL. The compound further showed an LDL cholesterol with Rattus norvegicus [11] of 36.9 mg/dL.
The matching figures for `C/C=C/c1cc(OC)cc(OC)c1OC.CC(C)CCC[C@@H](C)[C@H]1CC[C@H]2[C@@H]3CC=C4C[C@@H](O)CC[C@]4(C)[C@H]3CC[C@]12C`: 140 mg/dL, 97.9 mg/dL, 39.2 mg/dL and 35.8 mg/dL.
The matching figures for `C/C=C/c1cc(OC)c(OC)c(OC)c1.CC(C)CCC[C@@H](C)[C@H]1CC[C@H]2[C@@H]3CC=C4C[C@@H](O)CC[C@]4(C)[C@H]3CC[C@]12C`: 136 mg/dL, 93.4 mg/dL, 45.3 mg/dL and 19.8 mg/dL.
In the case of `C/C=C/c1cc(OC)c(OC)cc1OC.CC(C)CCC[C@@H](C)[C@H]1CC[C@H]2[C@@H]3CC=C4C[C@@H](O)CC[C@]4(C)[C@H]3CC[C@]12C` [ALPHAASARONE AND CHOLESTEROL], the Total cholesterol in the experiment on Rattus norvegicus [24] was 113.6 mg/kg. The HDL cholesterol in the experiment on Rattus norvegicus [10] came out at 45.5 mg/dL. The LDL cholesterol in the experiment with Rattus norvegicus [11] was found to be 24.4 mg/dL. Besides, in the experiment with Rattus norvegicus [25], the Triglyceride level stood at 219.3.
